Measured values: ChEMBL document CHEMBL2424625, “Synthesis and structure-activity relationships of novel indazolyl glucocorticoid receptor partial agonists” (Bioorg Med Chem Lett, 2013)

Key:
[1] = biological target: T1, Mineralocorticoid receptor (Homo sapiens, UniProt P08235); test: Agonist activity at mineralocorticoid receptor in human A549 cells by fluorescence assay; format: cell-based
T1 sequence (P08235 whole entry): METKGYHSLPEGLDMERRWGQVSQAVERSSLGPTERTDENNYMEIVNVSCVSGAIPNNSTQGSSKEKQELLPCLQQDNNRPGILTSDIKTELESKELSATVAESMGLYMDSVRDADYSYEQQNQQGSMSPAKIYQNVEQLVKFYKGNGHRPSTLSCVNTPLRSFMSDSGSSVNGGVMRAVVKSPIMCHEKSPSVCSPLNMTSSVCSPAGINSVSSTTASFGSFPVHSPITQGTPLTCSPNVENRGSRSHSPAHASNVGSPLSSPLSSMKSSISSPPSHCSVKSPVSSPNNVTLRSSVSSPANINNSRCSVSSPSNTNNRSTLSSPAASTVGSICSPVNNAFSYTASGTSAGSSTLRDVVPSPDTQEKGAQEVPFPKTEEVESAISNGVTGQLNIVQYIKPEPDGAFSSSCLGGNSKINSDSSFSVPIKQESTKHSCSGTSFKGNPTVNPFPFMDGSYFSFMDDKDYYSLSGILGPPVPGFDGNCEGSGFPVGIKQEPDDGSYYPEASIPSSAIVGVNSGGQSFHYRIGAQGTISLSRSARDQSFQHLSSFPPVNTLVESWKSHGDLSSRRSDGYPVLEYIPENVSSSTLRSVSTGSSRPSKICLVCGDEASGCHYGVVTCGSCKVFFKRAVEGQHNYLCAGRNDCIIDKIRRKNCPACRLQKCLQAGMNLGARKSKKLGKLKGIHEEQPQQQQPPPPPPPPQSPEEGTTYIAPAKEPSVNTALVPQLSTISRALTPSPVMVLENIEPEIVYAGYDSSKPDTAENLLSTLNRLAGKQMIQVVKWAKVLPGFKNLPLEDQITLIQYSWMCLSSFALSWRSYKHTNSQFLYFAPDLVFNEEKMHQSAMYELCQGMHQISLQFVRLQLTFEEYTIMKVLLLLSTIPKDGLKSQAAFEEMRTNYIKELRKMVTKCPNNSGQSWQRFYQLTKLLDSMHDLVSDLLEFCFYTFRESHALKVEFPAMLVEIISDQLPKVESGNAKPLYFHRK
In short: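 A549 cells were run in MR agonist mode with aldosterone as positive control. EC50 was reported with % maximal efficacy, as means of duplicate experiments.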

Glucocorticoid receptor [2] = biological target: T2, Glucocorticoid receptor (Homo sapiens, UniProt P04150); test: Transrepression activity at glucocorticoid receptor in human A549 cells assessed as inhibition of IL1beta-stimulated NFkappaB-dependent E-selectin transcription by luciferase reporter gene assay; format: cell-based
T2 sequence (P04150 whole entry): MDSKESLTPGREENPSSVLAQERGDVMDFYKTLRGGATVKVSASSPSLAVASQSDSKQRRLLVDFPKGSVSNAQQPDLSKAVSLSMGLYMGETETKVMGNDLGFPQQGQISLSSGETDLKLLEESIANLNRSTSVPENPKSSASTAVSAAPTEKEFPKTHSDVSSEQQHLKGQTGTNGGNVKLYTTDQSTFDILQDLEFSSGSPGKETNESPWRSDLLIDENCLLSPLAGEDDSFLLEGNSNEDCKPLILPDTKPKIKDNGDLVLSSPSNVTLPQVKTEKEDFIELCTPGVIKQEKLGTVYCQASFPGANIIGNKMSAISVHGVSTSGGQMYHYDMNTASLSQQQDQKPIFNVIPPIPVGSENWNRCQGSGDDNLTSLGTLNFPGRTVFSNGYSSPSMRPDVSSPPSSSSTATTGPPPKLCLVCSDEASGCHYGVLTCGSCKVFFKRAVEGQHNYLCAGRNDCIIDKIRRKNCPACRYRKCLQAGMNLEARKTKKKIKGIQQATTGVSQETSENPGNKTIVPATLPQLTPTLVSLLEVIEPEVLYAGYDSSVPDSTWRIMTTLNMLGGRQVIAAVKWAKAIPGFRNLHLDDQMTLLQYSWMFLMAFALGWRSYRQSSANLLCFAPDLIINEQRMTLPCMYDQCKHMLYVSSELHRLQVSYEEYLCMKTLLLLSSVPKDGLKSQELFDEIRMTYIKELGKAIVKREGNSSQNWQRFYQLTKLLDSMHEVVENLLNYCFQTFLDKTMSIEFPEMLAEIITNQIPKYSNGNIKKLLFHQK

Glucocorticoid receptor [3] = biological target: T2, Glucocorticoid receptor; test: Binding affinity to glucocorticoid receptor (unknown origin) by fluorescence assay
[4] = biological target: T3, Glucocorticoid receptor (Homo sapiens) (UniProt P04150); test: Transrepression activity at glucocorticoid receptor in human A549 cells assessed as inhibition of PMA-stimulated AP1 response element by luciferase reporter gene assay relative to dexamethasone; format: cell-based
T3 sequence (whole entry): T2 sequence (P04150 whole entry)
In short: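 Transrepression of AP-1 was run in A549 lung epithelial cells. […] Values are means of two or more experiments in triplicate.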

Glucocorticoid receptor [5] = biological target: T2, Glucocorticoid receptor; test: Transrepression activity at glucocorticoid receptor in human A549 cells assessed as inhibition of PMA-stimulated AP1 response element by luciferase reporter gene assay; format: cell-based
[6] = biological target: T3, Glucocorticoid receptor (Homo sapiens); test: Transrepression activity at glucocorticoid receptor in human A549 cells assessed as inhibition of IL1beta-stimulated NFkappaB-dependent E-selectin transcription by luciferase reporter gene assay relative to dexamethasone; format: cell-based
In short: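 In A549 lung epithelial cells, NFkB activity was induced with IL-1β (0.5 ng/ml). Inhibition was quantitated as decreased luciferase activity. […] Values are means of two or more experiments in triplicate.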

Glucocorticoid receptor [7] = biological target: T2, Glucocorticoid receptor; test: Transactivation activity at glucocorticoid receptor ligand binding domain (unknown origin) expressed in human Hela cells co-expressing GAL4 DNA binding domain assessed as NP-1-stimulated GRE activation by luciferase reporter gene assay; format: cell-based
[8] = biological target: T3, Glucocorticoid receptor (Homo sapiens); test: Transactivation activity at glucocorticoid receptor ligand binding domain (unknown origin) expressed in human Hela cells co-expressing GAL4 DNA binding domain assessed as NP-1-stimulated GRE activation by luciferase reporter gene assay relative to dexamethasone; format: cell-based
In short: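 HeLa line (NP-1) stably transfected with a GR-LBD chimera cloned into a GAL4 luciferase reporter was run in agonist mode. Direct GR-LBD activation was read as increased luciferase activity. […] Values are means of two or more experiments in triplicate.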

| IC50 [1] | EC50 (Glucocorticoid receptor [2]) | Ki (Glucocorticoid receptor [3]) | Efficacy [4] | EC50 (Glucocorticoid receptor [5]) | Efficacy [6] | EC50 (Glucocorticoid receptor [7]) | Efficacy [8] | Structure (SMILES) |
| --- | --- | --- | --- | --- | --- | --- | --- | --- |
| > 5 µM | 0.0076 µM | 0.00064 µM | 74% | 0.0204 µM | 86% | 0.202 µM | 24% | CC(C)(CNS(=O)(=O)CC(F)(F)F)[C@@H](c1ccccc1)c1ccc2c(cnn2-c2ccc(F)cc2)c1 |
| > 5 µM | 0.058 µM | 0.00514 µM | 74% | 0.057 µM | 65% | 0.429 µM | 12% | CC(C)(C)NC(=O)NCC(C)(C)[C@@H](c1ccccc1)c1ccc2c(cnn2-c2ccc(F)cc2)c1 |
| > 5 µM | 0.00685 µM | 0.00081 µM | 91% | 0.0124 µM | 90% | 0.129 µM | 65% | CC(C)(CNC(=O)CC(F)(F)F)[C@@H](c1ccccc1)c1ccc2c(cnn2-c2ccc(F)cc2)c1 |
